# Assay outcomes: PubChem, several laboratories
# An excerpt weighted towards active compounds, which were near 1.9% of everything screened.
# Rce1 inhib: inhibitors of yeast Ras-converting enzyme | yeast membranes, quenched prenylated peptide cleavage fluorescence | 290,000 tested, 0.27% active | calls only | Q03530;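 active = fall in fluorescence gain of 50% or more versus controls, with final raw signal at or below 3038400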
# Target sequence (Q03530 whole entry, looked up): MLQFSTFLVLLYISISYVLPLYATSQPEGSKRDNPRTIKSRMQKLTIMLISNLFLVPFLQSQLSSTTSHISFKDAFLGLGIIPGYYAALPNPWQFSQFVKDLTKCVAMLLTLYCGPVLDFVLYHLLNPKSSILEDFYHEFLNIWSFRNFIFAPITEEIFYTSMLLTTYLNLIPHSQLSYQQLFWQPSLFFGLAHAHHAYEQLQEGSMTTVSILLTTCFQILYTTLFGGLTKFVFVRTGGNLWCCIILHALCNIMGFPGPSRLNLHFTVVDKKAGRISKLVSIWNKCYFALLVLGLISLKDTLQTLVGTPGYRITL
# core dimer inh: HCV core protein dimerization inhibition | TR-FRET GST/Flag-core106 dimerization, 1536-well | inhibition, % at 5 µM | 300,000 tested, 0.33% active;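 active = inhibition above the mean of all tested compounds plus 3 SD, set per screening campaign, cut at about 45% in these data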
#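 Assay system: GST-tagged and Flag-tagged HCV core protein residues 1-106 / Times: compound-protein-antibody incubation 4 h at 22.5 °C / Signal: time-resolved FRET, ex 340 nm, em 617 and 671 nm / Evaluation: % inhibition based on acceptor/donor emission ratio / Benchmarks: wells lacking GST-core106 and wells with excess unlabelled core106 / Repeats: singlicate, one well per compound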
# DSG3 Ab inh: human desmoglein-3 autoantibody binding inhibition; 310,000 tested, 0.48% active; binding (percent of control), % at 10 µM; P32926; AID 588358; DSG3-coupled beads, scFv-anti-DSG3-GFP binding, flow cytometry; active compounds read low;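 active = binding more than 3 SD below its plate's average and above zero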;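 note: hits lower antibody fragment binding to DSG3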
# Tb MetRS inh: blocks T. brucei methionyl-tRNA synthetase activity; purified T. brucei MetRS, ATP depletion, Kinase-Glo luminescence; inhibition, % at 11.9 µM; 360,000 tested, 0.4% active; AID 624268;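 active = inhibition above a per-plate cutoff of the control wells' mean inhibition plus 3 SD, cut at about 5.5% in these data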
#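 Assay system: T. brucei methionyl-tRNA synthetase, purified | Medium: HEPES buffer with MgCl2, KCl, DTT, spermine, BSA, pyrophosphatase | Compound: 11.9 µM single point | Incubation: 15 min enzyme-compound preincubation, 2 h reaction, 10 min detection, 25 °C | Measured by: Kinase-Glo luciferase luminescence reporting remaining unconsumed ATP | Measure: % inhibition normalized to control-well medians | Replication: Singlicate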
# NadD block: NadD (S. aureus) enzyme inhibition; purified NadD enzyme, colorimetric absorbance read-out; inhibition, % at 20 µM; 360,000 tested, 0.78% active; in the data active = inhibition above about 26%
# NadD inh conf: NadD (S. aureus) inhibition, single concentration confirmation; 2,000 tested, 13% active; purified S. aureus NadD, colorimetric enzyme assay; shares compounds with NadD block; inhibition, % at 20 µM; in the data active = inhibition mostly above about 42%, no sharp cut-off; inactive = mostly below about 42%
# Tb MetRS conf: confirmation of Trypanosoma brucei MetRS inhibitors. shares compounds with Tb MetRS inh. T. brucei MetRS enzyme, luminescence (ATP depletion). inhibition, % at 11.9 µM. 1,400 tested, 93% active. AID 624412; in the data active = inhibition above about 7%
# Jurkat cytotox: Jurkat T cell cytotoxicity for MetRS hits; shares compounds with Tb MetRS inh; Jurkat cells viability, ATP luminescence; inhibition, % at 8.3 µM; 1,400 tested, 12% active; AID 624413; in the data active = inhibition above about 15%
# TbMetRS FP orth: T. brucei MetRS inhibition, orthogonal assay; inhibition, % at 11.9 µM; 1,400 tested, 44% active; shares compounds with Tb MetRS inh; purified T. brucei MetRS, fluorescence polarization; AID 651607; in the data active = inhibition above about 17%
# A number is an active result; 0 = inactive; - = no result given; + = active, no number; ! = repeats disagree.
SMILES,Rce1 inhib,core dimer inh,DSG3 Ab inh,Tb MetRS inh,NadD block,others
O=C1NC(=O)N(c2ccccc2F)C(=O)/C1=C/c1ccc(Sc2nc3ccccc3[nH]2)o1,-,0,0,0,45.1,
CCCC[N+]1(C)[C@@H]2CC(OC(=O)[C@H](CO)c3ccccc3)C[C@H]1[C@@H]1O[C@@H]12 (stereo not given in full),0,0,0,0,0,
CCOc1cc(C=C2C(=O)NC(=S)NC2=O)ccc1O,-,-,0,0,0,
CCCC(C)C1(CC)C(=O)NC(=Nc2ccc(F)cc2)NC1=O (stereo not given),0,0,0,0,0,
O=C(NC1CCCCC1)Oc1cc2oc(=O)sc2cc1Cl,0,0,0,0,0,
Cc1cccc(N2CCC3(CC2)C(=O)NC(=O)NC3=O)c1,-,-,0,0,0,
CC[C@H]1CN2CCC1C[C@H]2[C@H](O)c1ccnc2ccc(OC)cc12 (stereo not given in full),-,0,0,0,48.4,NadD inh conf=0
c1ccc2c(CN3CCN(C4CCCCC4)CC3)c[nH]c2c1,0,0,0,0,38.3,NadD inh conf=0
COc1cc2c(cc1O)C[C@H]1NCCc3cc4c(c-2c31)OCO4,0,0,0,0,33.6,NadD inh conf=0
NNC(=O)c1nc[nH]c1C(=O)Nc1ccc(Cl)cc1C(=O)c1ccccc1,0,-,0,0,48.3,NadD inh conf=0
CC1=NCCc2c1[nH]c1cc(O)ccc21,-,0,0,0,0,
COc1ccc2c3c([nH]c2c1)C(C)=NCC3,+,0,-,0,0,
COc1ccc(-c2cc(=O)c3c(OC)c(OC)c(OC)cc3o2)cc1,0,0,0,0,0,
O=C(NN=Cc1ccc(N(CCCl)CCCl)cc1)c1cc(=O)[nH]c(=O)[nH]1,-,-,0,0,0,
O=C(C(=O)N1CCOCC1)c1cn(Cc2ccc(F)cc2)c2ccccc12,0,0,0,0,0,
O=C1NC(=O)N(c2ccccc2)C(=O)/C1=C/c1ccc(Sc2ccccc2)o1,0,0,0,0,37.4,
Cn1c(=O)cc(OCC(=O)N2CCN(Cc3ccc4c(c3)OCO4)CC2)c2ccccc21,0,0,-,0,0,
C[C@]12CCC3C(CC[C@H]4C[C@@H](O)CC[C@]34C)C1CC[C@@]2(O)C(F)(F)F (stereo not given in full),-,-,-,0,0,
C=C(C=O)CC1CC(O)[C@]2(C)OC3CC4OC5C[C@]6(C)O[C@]7(C)CCC8OC9C[C@]%10(C)OC%11C(C)=CC(=O)OC%11CC%10OC9C[C@@H](C)C8OC7CC6O[C@]5(C)CC5OC5C4OC3CC2O1 (stereo not given in full),0,48.8,0,0,0,
C[C@]12CCC3C(C1CCC2=O)[C@H](O)C[C@H]1C[C@@H](O)CC[C@]31C (stereo not given in full),-,-,0,0,0,
Cn1c(O)c(Cc2ccc(OCc3ccccc3)cc2)c(=O)n(C)c1=O,0,0,68.5,0,0,
CCC(C)NC(=O)CCC(=O)OC1O[C@H]2OC3(C)CC[C@H]4[C@H](C)CCC(C1C)C24OO3 (stereo not given in full),0,-,0,0,0,
COc1ccc(CN2CCCC(C(=O)c3sccc3C)C2)cc1O (stereo not given),0,0,0,0,0,
O=C(Cc1cc(=O)oc2cc(O)ccc12)NN=Cc1ccc(N(CCCl)CCCl)cc1,-,-,0,0,54.2,NadD inh conf=49.4
CC(C)CCn1c(=O)c(C(=O)Nc2ccccc2S(N)(=O)=O)c(O)c2ccccc21,0,0,0,0,49.3,NadD inh conf=0
SMILES,Rce1 inhib,core dimer inh,DSG3 Ab inh,Tb MetRS inh,NadD block,others
CCCC(C)C1(CC)C(=O)NC(=Nc2ccccc2)NC1=O (stereo not given),0,0,0,8.7,0,Tb MetRS conf=17.6;Jurkat cytotox=0;TbMetRS FP orth=0
CCCCn1c(=O)c(C(=O)Nc2ccccc2C)c(O)c2ccccc21,0,0,0,0,0,
CCOC(=O)[C@@H]1[C@H]2COc3ccc(Br)cc3[C@@H]2N2C(=O)N(c3cccc(C)c3)C(=O)[C@]12C,+,0,0,0,0,
COc1ccc2nc(-c3ccc(CN4CCC(n5c(=O)[nH]c6ccccc65)CC4)cc3)c(-c3ccccc3)nc2c1,-,-,-,0,36.7,NadD inh conf=0
O=c1[nH]c(=S)[nH]c(O)c1N=Nc1ccc(S(=O)(=O)N2CCc3ccccc32)cc1,0,0,0,0,48.7,NadD inh conf=69.8
C=CCn1c(=O)c(C=Nc2cccc([N+](=O)[O-])c2)c(O)n(CCCC)c1=O,0,0,0,0,0,
O=C1NC(=O)N(c2cccc(Cl)c2)C(=O)/C1=C\c1ccc(Sc2nc3ccccc3[nH]2)o1,0,0,0,0,65.4,
COc1cc2c(cc1OC)-c1c3c(cc4c1[C@@H](C2)N(C)CC4)OCO3,0,0,0,0,0,
COc1ccccc1CN1CCN(C(=O)COc2ccccc2)CC1,0,0,0,0,0,
COc1cccc(CC(=O)N2CCN(Cc3cccc(Cl)c3)CC2)c1,0,0,-53.0,0,0,
CC(=NCCc1ccccc1)c1c(O)n(C)c(=O)n(C)c1=O,0,0,-,0,0,
O=c1[nH]c(=S)[nH]c(O)c1/C=C1/C=c2ccccc2=N1,0,0,82.8,0,0,
C[N+](C)(C)CCOC(=O)CBr,-,0,0,0,0,
COc1cccc(N2CCN(Cc3cccc(Cl)c3)CC2)c1,0,0,0,0,0,
O=C1NC(=S)NC(=O)C1=Cc1ccc2c(c1)CCN2CCCCl,0,65.1,58.5,0,52.9,
COCCNC(=O)Cn1cc(/C=C2\C(=O)NC(=O)N(c3ccccc3F)C2=O)c2ccccc21,0,0,0,0,0,
CC(Cc1ccc(O)cc1)NCC(O)c1cc(O)cc(O)c1 (stereo not given),0,0,0,0,0,
Cc1cccc(C)c1-n1nnnc1C(CCc1ccccc1)N1CCC(n2c(=O)[nH]c3ccccc32)CC1 (stereo not given),-,-,-,0,30.5,NadD inh conf=0
Cc1ccc2nc(-c3ccc(CN4CCC(n5c(=O)[nH]c6ccccc65)CC4)cc3)c(-c3ccccc3)nc2c1,-,-,-,0,0,
O=C1C(=Cc2ccccc2)N2CCC1CC2,-,-,-,0,0,
CCCCn1c(=O)c(C=Nc2cccnc2Cl)c(O)n(CCCCl)c1=O,+,0,0,0,0,
CC(=O)OCC[N+](C)(C)C,+!,0,0,0,0,
Cc1cccc(N2C(=O)NC(=O)/C(=C/c3ccc(-c4ccc(C(=O)O)c(Cl)c4)o3)C2=O)c1,0,0,-,-,-,
